Results of several laboratories.
Compare with care: the assays were run in different laboratories.
FLT3 D835V/ITD: Receptor-type tyrosine-protein kinase FLT3 (FLT3, Homo sapiens, UniProt P36888, D835V/ITD)
FLT3 N841I: Receptor-type tyrosine-protein kinase FLT3 (FLT3, Homo sapiens, UniProt P36888, N841I)
FLT3: Receptor-type tyrosine-protein kinase FLT3 (FLT3, Homo sapiens, UniProt P36888)
FLT3 D835Y: Receptor-type tyrosine-protein kinase FLT3 (FLT3, Homo sapiens, UniProt P36888, D835Y)
FLT3 K663Q: Receptor-type tyrosine-protein kinase FLT3 (FLT3, Homo sapiens, UniProt P36888, K663Q)
FLT3 R834Q: Receptor-type tyrosine-protein kinase FLT3 (FLT3, Homo sapiens, UniProt P36888, R834Q)
FLT3 D835V: Receptor-type tyrosine-protein kinase FLT3 (FLT3, Homo sapiens, UniProt P36888, D835V)

Structure (SMILES)	target	effect on	method	concentration	remaining binding
O=C(NC1CCC1)c1ccc2nc(-c3cccc(NS(=O)(=O)NCCN4CCCCC4)c3)cn2c1	FLT3 D835V/ITD	cell-free assay	competition with immobilised ligand	10 µM	37%
COc1cnc(Nc2cccc(S(N)(=O)=O)c2)nc1N1CCN(c2ccccc2)CC1	FLT3 N841I	binding	competition with immobilised ligand	1 µM	21%
FC(F)(F)c1ccc2c(c1)nc(-c1cccnc1)n2C1CC1	FLT3	cell-free assay	competition with immobilised ligand	1 µM	93%
COc1cnc(Nc2cccc(S(N)(=O)=O)c2)nc1N1CCN(c2ccccc2)C(=O)C1	FLT3 D835Y	binding	competition with immobilised ligand	1 µM	66%
CN(c1nccc(-c2cnn3ncccc23)n1)C1CC1	FLT3 K663Q	binding	–	1 µM	83%
COc1ncc2cc3ccccc3nc2c1C#N	FLT3 R834Q	cell-free assay	competition with immobilised ligand	5 µM	92%
O=C(NCc1ncc(C(F)(F)F)cc1Cl)c1ccc2c(c1)C1(CCS(=O)(=O)CC1)[C@H](C1CC1)N2S(=O)(=O)c1ccc(F)cc1	FLT3 R834Q	cell-free assay	competition with immobilised ligand	1 µM	90%
CNC(=O)[C@@H]1CC[C@@H](n2c(-c3ccc4cnccc4c3)nc3ccc(C(=O)NCc4cccc(C(N)=O)c4)cc32)C1	FLT3	binding	competition with immobilised ligand	1 µM	100%
O=C(NCCCC1CCCCC1)c1ccc(CNC(=O)c2cnn(-c3ccccc3)c2C(F)(F)F)cc1	FLT3 D835V/ITD	cell-free assay	competition with immobilised ligand	0.1 µM	100%
O=C(NCCCN1CCOCC1)c1ccc(Nc2nccc(-c3cc4ccccc4s3)n2)cc1	FLT3 D835V/ITD	binding	competition with immobilised ligand	1 µM	12%
F[C@@H]1CCN(c2nccc(-c3cnn4ncccc34)n2)C1	FLT3 D835V	binding	–	1 µM	84%
C=CC(=O)N1CCC(C(=O)NCC(=O)N2CCN(c3nc(-c4cnc(N)nc4C(F)F)nc(N4CCOCC4)n3)CC2)CC1	FLT3 D835Y	binding	competition with immobilised ligand	1 µM	99%
CN1CCN(c2ccc(Nc3nccc(-c4cccc([N+](=O)[O-])c4)n3)cc2C(F)(F)F)CC1	FLT3 D835V	binding	–	10 µM	0%
C[C@@H]1CCN(c2nccc(-c3cnn4ncccc34)n2)C1	FLT3 R834Q	binding	–	1 µM	71%
O=C(Nc1c[nH]nc1C(=O)NC1CCNCC1)c1cc(F)cc(F)c1	FLT3 K663Q	binding	competition with immobilised ligand	1 µM	96%
C[C@@H](c1ccc(-n2cnc3c(N)ncnc32)cc1)N1CCc2nn(C)c(Cc3ccccc3)c2C1=O	FLT3 R834Q	binding	competition with immobilised ligand	0.1 µM	88%
CN(C)c1nccc(-c2cnc3ncccn23)n1	Receptor-type tyrosine-protein kinase FLT3, autoinhibited (FLT3, Homo sapiens, UniProt P36888)	binding	–	1 µM	72%
Nc1ncc2c(n1)-c1c([nH]c3ccc(C#CC4CC4)cc13)CCCC2	FLT3 D835V	binding	competition with immobilised ligand	1 µM	92%
CNC(=O)Nc1ccc2c(c1)[C@@]1(CC2)OC(=O)N(CC(=O)N(Cc2ccc(F)cc2)[C@@H](C)C(F)(F)F)C1=O	FLT3 D835V	cell-free assay	competition with immobilised ligand	1 µM	81%

Structure (SMILES)	target	effect on	method	concentration	remaining binding
O=C(c1ccc(Nc2ncc(Cl)c(-c3ccc(Cl)s3)n2)cc1)N1CCC(N2CCCC2)CC1	FLT3 N841I	binding	competition with immobilised ligand	1 µM	0.4%
O=C(NCC1CCOCC1)c1n[nH]cc1NC(=O)c1c(F)cccc1F	FLT3	binding	competition with immobilised ligand	1 µM	92%
O=C(NCCCN1CCOCC1)c1ccc(Nc2ncc(Cl)c(-c3ccc(Cl)s3)n2)cc1	Receptor-type tyrosine-protein kinase FLT3 (FLT3, Homo sapiens, UniProt P36888, ITD)	binding	competition with immobilised ligand	1 µM	0.75%
NS(=O)(=O)c1cc(NC(=O)C2(c3ccccc3Cl)CC2)ccc1Oc1cccc(Cl)c1	Receptor-type tyrosine-protein kinase FLT3 (FLT3, Homo sapiens, UniProt P36888, F691L/ITD)	cell-free assay	competition with immobilised ligand	1 µM	100%
CN1CCN(c2ccc(Nc3nccc(-c4ccccc4)n3)cc2C(F)(F)F)CC1	Receptor-type tyrosine-protein kinase FLT3 (FLT3, Homo sapiens, UniProt P36888, D835H)	binding	–	10 µM	0.2%
O=C1NC(c2ccccn2)Sc2ccccc21 (stereo not shown)	FLT3 K663Q	cell-free assay	competition with immobilised ligand	1 µM	82%
O=C(c1ccc(Nc2ncc(Cl)c(-c3cc4ccccc4s3)n2)cc1)N1CCC(N2CCCC2)CC1	FLT3 D835V	binding	competition with immobilised ligand	1 µM	1.3%
C[C@@H]1CN(c2ccc3ncc(-c4ccc5[nH]nc(C6CC6)c5c4)n3n2)C[C@H](C)O1	FLT3	binding	competition with immobilised ligand	50 nM	31%
N[C@H]1CCN(c2nccc(-c3cnn4ncccc34)n2)C1	FLT3 K663Q	binding	–	1 µM	100%
C[C@H](c1cccc(C#N)c1)n1cc(Cl)cc(C(N)=O)c1=N	FLT3 R834Q	cell-free assay	competition with immobilised ligand	1 µM	100%
O=C(c1ccc(Nc2nccc(-c3cc4ccccc4s3)n2)cc1)N1CCC(N2CCCC2)CC1	FLT3 D835V	binding	competition with immobilised ligand	1 µM	3.1%
c1cncc(-c2cccc(Nc3nccc(NC4CCCCC4)n3)c2)c1	FLT3 R834Q	binding	competition with immobilised ligand	10 µM	5.5%
c1cnn2ncc(-c3ccnc(N4CCC45COC5)n3)c2c1	FLT3 D835V	binding	–	1 µM	20%
CCN1CCN(Cc2ccc(C(=O)Nc3ccc(C)c(Oc4ccc5c(c4)CC(=O)N5)c3)cc2C(F)(F)F)CC1	FLT3 K663Q	binding	competition with immobilised ligand	1 µM	45%
CN(CCCC(F)(F)F)c1nccc(-c2cnn3ncccc23)n1	FLT3 D835Y	binding	–	1 µM	76%
Cc1cnc(Nc2ccc(C(=O)N3CCC(N4CCCC4)CC3)cc2)nc1-c1cc2ccccc2s1	FLT3 D835V/ITD	binding	competition with immobilised ligand	1 µM	0.9%
CC(=O)N1CCC(c2ccc(C(=O)NC(=N)N)cc2C(F)(F)F)CC1	FLT3 K663Q	cell-free assay	competition with immobilised ligand	1 µM	100%
COc1ccnn2ncc(-c3ccnc(N(C)C)n3)c12	FLT3 K663Q	binding	–	1 µM	100%
